Experimental data as given in ChEMBL document CHEMBL1144558, “Potent anticancer activities of novel aminophenol analogues against various cancer cell lines” (2007).
Calls of active or inactive are those of the source. The rule behind the calls is not given here.

Experiments:
DU-145 = assay: Growth inhibition of human DU145 cells at 4 uM after 68 hrs relative to control; assay type: functional; details: DU-145, 68 h
Summary of the method: (§1)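 Adherent cells trypsinized, seeded at 0.5 × 10^4 cells/ml in RPMI 1640 with 10% FBS (maintenance medium also 10 mM HEPES pH 7.3), 37 °C, 5% CO2. Compound (4 µM) added after 1 day; 68 h exposure. Viable cells by MTT; % net growth = (treated − initial absorbance)/(control − initial absorbance) × 100. Mean of ≥3 (MCF-7 lines) or ≥4 (DU-145, HepG2) measurements.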

HL-60 [1] = assay: Growth inhibition of human HL60 cells at 4 uM after 72 hrs relative to control; assay type: functional; details: HL-60, 72 h
MCF7 [2] = assay: Growth inhibition of human estrogen receptor deficient adriamycin-resistant MCF7 cells at 4 uM after 68 hrs relative to control; assay type: functional; details: MCF7, 68 h; summary of the method: as §1
MCF7 [3] = assay: Growth inhibition of human estrogen receptor expressing MCF7 cells at 4 uM after 68 hrs relative to control; assay type: functional; details: MCF7, 68 h; summary of the method: as §1
HepG2 = assay: Growth inhibition of human HepG2 cells at 4 uM after 68 hrs relative to control; assay type: functional; details: HepG2, 68 h; summary of the method: as §1
HL-60 [4] = assay: Induction of apoptosis in human HL60 cells assessed as DNA fragmentation at 4 uM after 20 hrs; assay type: functional, cell-based
Summary of the method: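 Cells at 2 × 10^5 cells/ml in RPMI/10% FBS treated 20 h with 4 µM compound (DMSO control). Washed in PBS pH 7.2, lysed with proteinase K, RNase A and 1% SDS at 37 °C for 30 min, then NaI/isopropanol DNA extraction at 60 °C. DNA run on 2% agarose gel, stained with ethidium bromide, scored for ladder.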

Row | SMILES | inhibition at 4 µM (DU-145) [%] | inhibition at 4 µM (HL-60 [1]) [%] | inhibition at 4 µM (MCF7 [2]) [%] | inhibition at 4 µM (MCF7 [3]) [%] | inhibition at 4 µM (HepG2) [%] | Activity (HL-60 [4])
1 | CC1=C(/C=C/C(C)=C/C=C/C(C)=C/C(=O)O)C(C)(C)CCC1 [TRETINOIN] | 46 | 42 | 12 | 74 | 13 | –
2 | CC1=C(/C=C/C(C)=C/C=C/C(C)=C/C(=O)Nc2ccc(O)cc2)C(C)(C)CCC1 [FENRETINIDE] | 41 | 55 | 60 | 62 | 27 | –
3 | CCCCCCCCCCCCNc1ccc(O)cc1 | 73 | 72 | 100 | 66 | 13 | Active
4 | CCCCCCCCCCCC(=O)Nc1ccc(O)cc1 | 41 | 6 | 21 | 22 | 22 | –
5 | CCCCCCCCCC(=O)Nc1ccc(O)cc1 | 51 | 6 | 23 | 30 | 26 | –
6 | CCCCCCCCCCNc1ccc(O)cc1 | 66 | 66 | 100 | 57 | 17 | Active
